Data reported in ChEMBL document CHEMBL1157378, “Role for cell density in antifungal drug resistance in Candida albicans biofilms” (2007).
Values after ≈ are worked out from the molar mass of the structure shown. Active and inactive are the calls of the source. The calls are words filed in the database; no cut-off is given here.

Columns and labels:
Candida albicans [1] = experiment: Antimicrobial activity against Candida albicans FH1 intact biofilms after 48 hrs by XTT assay; type: functional; settings: FH1, 48 h
Summary of the method: (§1)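 Biofilm seeded at 1 x 10^6 cells/ml in RPMI in polystyrene microtiter wells and grown 48 h at 37°C in a moist chamber. Washed once and drug added to the same well (twofold dilutions, 1,024 to 0.0313 µg/ml) for 48 h at 37°C (caspofungin 24 h). Read-out: XTT/menadione reduction at 490 nm.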

Candida albicans [2] = experiment: Antimicrobial activity against Candida albicans SC5314 dissociated biofilms grown on silicone-elastomer coated latex surface at cell density of 10^8 cells/ml at 0.25 to 8 ug/ml by XTT assay; type: functional, organism-based
Summary of the method: (§2)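 1-cm discs of denture acrylic, PVC catheter or silicone elastomer-coated latex catheter, ethylene-oxide sterilised. Seeded with 1 ml of 1 x 10^6 cells/ml, adhesion 90 min at 37°C, washed, grown 48 h at 37°C in RPMI. Biofilm scraped off, set to 1 x 10^3 or 1 x 10^8 cells/ml, exposed to fluconazole, read by XTT at 490 nm.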

Candida albicans [3] = experiment: Inhibition of metabolic activity in Candida albicans SC5314 at 32 ug/ml; type: functional; design: scale not given: the % may be the effect or the level left
Summary of the method: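 SC5314 fluconazole susceptibility tested with or without FK506. Cell suspension, drug and FK506 volumes set to the final concentrations in 200 µl. Incubation at 37°C for 48 h, then metabolic activity by XTT/menadione at 490 nm.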

Candida albicans [4] = experiment: Antimicrobial activity against Cdr1, Cdr2 and Mdr1 deficient Candida albicans DSY1050 dissociated biofilms at cell density of 10^3 cells/ml after 48 hrs by XTT assay; type: functional; settings: DSY1050, 48 h
Summary of the method: (§3)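 Polystyrene-well biofilms (48 h, 37°C) washed, then broken up in 100 µl RPMI by scraping and aspiration. Cells used undiluted (about 2 x 10^8 cells/ml equivalent) or adjusted by A600 against a hemacytometer-calibrated yeast standard curve. Drug exposure at 37°C for 48 h (caspofungin 24 h), then XTT/menadione read at 490 nm.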

Candida albicans [5] = experiment: Antimicrobial activity against Chk1 deficient Candida albicans CHK21 at planktonic cell density of 10^8 cells/ml after 48 hrs by XTT assay; type: functional; settings: CHK21, 48 h
Summary of the method: (§4)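 YNB-grown yeast (50 mM glucose, room temperature, shaken, to ~2 x 10^8 cells/ml) washed into MOPS-buffered RPMI 1640 with L-glutamine and set to the stated density. Exposed to twofold serial drug dilutions (1,024 to 0.0313 µg/ml) at 37°C, 48 h (caspofungin 24 h), with drug-free controls. Read-out: XTT (0.5 g/liter) plus 1 µM menadione, formazan at 490 nm.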

Candida albicans [6] = experiment: Antimicrobial activity against fluconazole-resistant Candida albicans FH5 at planktonic cell density of 10^3 cells/ml after 48 hrs by XTT assay; type: functional; settings: FH5, 48 h; summary of the method: as §4
Candida albicans [7] = experiment: Antimicrobial activity against Candida albicans SC5314 at planktonic cell density of 10^3 cells/ml after 48 hrs by XTT assay; type: functional; settings: SC5314, 48 h; summary of the method: as §4
Candida albicans [8] = experiment: Antimicrobial activity against Chk1 deficient Candida albicans CHK21 dissociated biofilms at cell density of 10^3 cells/ml after 48 hrs by XTT assay; type: functional; settings: CHK21, 48 h; summary of the method: as §3
Candida albicans [9] = experiment: Antimicrobial activity against Candida albicans SC5314 dissociated biofilms at cell density of 10^3 cells/ml after 48 hrs by XTT assay; type: functional; settings: SC5314, 48 h; summary of the method: as §3
Candida albicans [10] = experiment: Antimicrobial activity against Chk1 deficient Candida albicans CHK21 at planktonic cell density of 10^3 cells/ml after 48 hrs by XTT assay; type: functional; settings: CHK21, 48 h; summary of the method: as §4
Candida albicans [11] = experiment: Antimicrobial activity against Candida albicans intact biofilms; type: functional
Summary of the method: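 Biofilm formed in polystyrene wells from 1 x 10^6 cells/ml, 48 h at 37°C in MOPS-buffered RPMI 1640, washed once. Intact biofilm exposed in the same well to twofold serial drug dilutions (1,024 to 0.0313 µg/ml) at 37°C for 48 h (caspofungin 24 h), with drug-free controls. Metabolic activity measured by XTT plus 1 µM menadione, absorbance at 490 nm.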

Candida albicans [12] = experiment: Antimicrobial activity against Candida albicans SC5314 intact biofilms after 48 hrs by XTT assay; type: functional; settings: SC5314, 48 h; summary of the method: as §1
Candida albicans [13] = experiment: Antimicrobial activity against Candida albicans SC5314 dissociated biofilms grown on polyvinylchloride catheter surface at cell density of 10^8 cells/ml at 0.25 to 8 ug/ml by XTT assay; type: functional, organism-based; summary of the method: as §2
Candida albicans [14] = experiment: Antimicrobial activity against Cdr1, Cdr2 and Mdr1 deficient Candida albicans DSY1050 at planktonic cell density of 10^8 cells/ml after 48 hrs by XTT assay; type: functional; settings: DSY1050, 48 h; summary of the method: as §4
Candida albicans [15] = experiment: Antimicrobial activity against Candida albicans FH1 at planktonic cell density of 10^3 cells/ml after 48 hrs by XTT assay; type: functional; settings: FH1, 48 h; summary of the method: as §4
Candida albicans [16] = experiment: Antimicrobial activity against Chk1 deficient Candida albicans CHK21 dissociated biofilms at cell density of 10^8 cells/ml after 48 hrs by XTT assay; type: functional; settings: CHK21, 48 h; summary of the method: as §3
Candida albicans [17] = experiment: Antimicrobial activity against Candida albicans GDH2346 at planktonic cell density of 10^8 cells/ml after 48 hrs by XTT assay; type: functional; settings: GDH2346, 48 h; summary of the method: as §4
Candida albicans [18] = experiment: Antimicrobial activity against Candida albicans FH1 dissociated biofilms at cell density of 10^8 cells/ml after 48 hrs by XTT assay; type: functional; settings: FH1, 48 h; summary of the method: as §3
Candida albicans [19] = experiment: Antimicrobial activity against Chk1 deficient Candida albicans CHK21 intact biofilms after 48 hrs by XTT assay; type: functional; settings: CHK21, 48 h; summary of the method: as §1
Candida albicans [20] = experiment: Antimicrobial activity against fluconazole-resistant Candida albicans FH5 intact biofilms after 48 hrs by XTT assay; type: functional; settings: FH5, 48 h; summary of the method: as §1
Candida albicans [21] = experiment: Antimicrobial activity against Candida albicans SC5314 at planktonic cell density of 10^8 cells/ml after 48 hrs by XTT assay; type: functional; settings: SC5314, 48 h; summary of the method: as §4
Candida albicans [22] = experiment: Antimicrobial activity against Candida albicans disaggregated biofilms; type: functional
Summary of the method: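 Biofilm grown 48 h at 37°C in RPMI (MOPS-buffered) on polystyrene wells from 1 x 10^6 cells/ml, washed, then dissociated by scraping/aspiration in 100 µl. Used undiluted (about 2 x 10^8 cells/ml) or diluted to about 2 x 10^3 cells/ml. Twofold drug dilutions (1,024 to 0.0313 µg/ml) for 48 h at 37°C (caspofungin 24 h). Read-out is XTT/menadione reduction at 490 nm.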

Candida albicans [23] = experiment: Antimicrobial activity against Candida albicans GDH2346 at planktonic cell density of 10^3 cells/ml after 48 hrs by XTT assay; type: functional; settings: GDH2346, 48 h; summary of the method: as §4
Candida albicans [24] = experiment: Antimicrobial activity against Candida albicans FH1 dissociated biofilms at cell density of 10^3 cells/ml after 48 hrs by XTT assay; type: functional; settings: FH1, 48 h; summary of the method: as §3
Candida albicans [25] = experiment: Antimicrobial activity against fluconazole-resistant Candida albicans FH5 at planktonic cell density of 10^8 cells/ml after 48 hrs by XTT assay; type: functional; settings: FH5, 48 h; summary of the method: as §4
Candida albicans [26] = experiment: Antimicrobial activity against Candida albicans SC5314 dissociated biofilms grown on polymethylmethacrylate surface at cell density of 10^8 cells/ml at 0.25 to 8 ug/ml by XTT assay; type: functional, organism-based; summary of the method: as §2
Candida albicans [27] = experiment: Antimicrobial activity against Candida albicans SC5314 at 512 ug/ml at planktonic cell density of 5 x 10^7 cells/ml after 48 hrs by XTT assay; type: functional; settings: SC5314, 48 h
Candida albicans [28] = experiment: Antimicrobial activity against Candida albicans SC5314 dissociated biofilms at cell density of 10^8 cells/ml after 48 hrs by XTT assay; type: functional; settings: SC5314, 48 h; summary of the method: as §3

`OC(Cn1cncn1)(Cn1cncn1)c1ccc(F)cc1F` [FLUCONAZOLE] was tested, and the MIC80 (Candida albicans [1]) was greater than 512 µg/mL, the Activity (Candida albicans [2]) was “inactive” and the Activity (Candida albicans [3]) was 15%. For the same compound, the MIC80 (Candida albicans [4]) was 0.125 µg/mL (≈ 0.408 µM), the MIC80 (Candida albicans [5]) was greater than 64 µg/mL and the MIC80 (Candida albicans [6]) was 64 µg/mL (≈ 209 µM). It also gave an MIC80 (Candida albicans [7]) of 0.5 µg/mL (≈ 1.63 µM), an MIC80 (Candida albicans [8]) of 0.125 µg/mL (≈ 0.408 µM) and an MIC80 (Candida albicans [9]) of 0.25 µg/mL (≈ 0.816 µM). For the same compound, the MIC80 (Candida albicans [10]) was 0.125 µg/mL (≈ 0.408 µM), the MIC (Candida albicans [11]) was greater than 1020 µg/mL and the MIC80 (Candida albicans [12]) was greater than 512 µg/mL. The Activity (Candida albicans [13]) was “inactive”, the MIC80 (Candida albicans [14]) was greater than 64 µg/mL and the MIC80 (Candida albicans [15]) was 4 µg/mL (≈ 13.1 µM). For the same compound, the MIC80 (Candida albicans [16]) was greater than 64 µg/mL, the MIC80 (Candida albicans [17]) was greater than 512 µg/mL and the MIC80 (Candida albicans [18]) was greater than 512 µg/mL. The MIC80 (Candida albicans [19]) was greater than 64 µg/mL, the MIC80 (Candida albicans [20]) was greater than 512 µg/mL and the MIC80 (Candida albicans [21]) was greater than 256 µg/mL. It also gave an MIC (Candida albicans [22]) of 256 µg/mL (≈ 836 µM), an MIC80 (Candida albicans [23]) of 2 µg/mL (≈ 6.53 µM) and an MIC80 (Candida albicans [24]) of 2 µg/mL (≈ 6.53 µM). The MIC80 (Candida albicans [25]) was greater than 512 µg/mL, the Activity (Candida albicans [26]) was “inactive” and the inhibition at 512 µg/mL (Candida albicans [27]) was 40%. It also gave an MIC80 (Candida albicans [28]) greater than 256 µg/mL.
